# RGS4 inh: RGS4 inhibitors, primary screen, cell-based, HEK293 M3R inducible RGS4, calcium flux; Fluo-4 calcium flux; active compounds read high; triggered by carbachol at its EC20; B-score at 10 µM; hit rate 0.45% among 310,000; AID 463165, 2010;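 active = B-score, a plate-corrected calcium signal, over three deviations above library mean, with baseline fluorescence within five deviations of library mean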;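 also: RGS4 expression induced by doxycycline in cells with stable M3 receptor; B-score is computed from the integrated fluorescence ratio over baseline after carbachol; higher B-score means a larger calcium signal and so more RGS4 inhibition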
# Target sequence (P49798 whole entry, looked up): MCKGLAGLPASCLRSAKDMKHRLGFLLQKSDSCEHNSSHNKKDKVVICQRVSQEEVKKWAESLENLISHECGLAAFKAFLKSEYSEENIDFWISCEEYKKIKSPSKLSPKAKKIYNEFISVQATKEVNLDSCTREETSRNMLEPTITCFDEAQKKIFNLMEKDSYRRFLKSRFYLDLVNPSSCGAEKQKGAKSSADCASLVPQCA
# MrgX1 antag: antagonists of human MrgX1 receptor, primary screen, HEK293 cells, Fluo-4 calcium flux; hit rate 1.3% among 310,000; Mas-related G-protein coupled receptor member X1 (Homo sapiens), Q96LB2; B-score at 10 µM; BAM8-22 antagonism; active compounds read low;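 active = calcium-response B-score plate-corrected more than 3 library SD below zero, starting fluorescence within 5 deviations, no agonist response on first addition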;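 also: peak minus trough fluorescence over baseline after final BAM8-22 challenge near maximal dose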
# Target sequence (Q96LB2 whole entry, looked up): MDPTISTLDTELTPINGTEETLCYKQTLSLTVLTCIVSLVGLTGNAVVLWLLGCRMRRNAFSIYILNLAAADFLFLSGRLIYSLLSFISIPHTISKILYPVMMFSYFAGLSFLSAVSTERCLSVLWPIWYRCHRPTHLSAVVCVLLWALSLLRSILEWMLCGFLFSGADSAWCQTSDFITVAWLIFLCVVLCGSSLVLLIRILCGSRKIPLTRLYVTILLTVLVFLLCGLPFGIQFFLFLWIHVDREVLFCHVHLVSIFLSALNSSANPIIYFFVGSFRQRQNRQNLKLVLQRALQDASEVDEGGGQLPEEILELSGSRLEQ
# MrgX1 ag: agonists of human MrgX1 receptor, primary screen, HEK293 cells, Fluo-4 calcium flux; Fluo-4 calcium fluorescence, agonist mode; active compounds read high; B-score at 10 µM; hit rate 0.44% among 310,000; AID 588627, 2011;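 active = calcium response B-score plate-corrected fluorescence ratio at least 3 library SD, with starting fluorescence B-score inside 5 SD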
#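 Material – MrgX1-expressing HEK293 cells · Input – 15,000 cells seeded per well · Dosing – compound as first of three additions · Times – overnight seeding, then 1 h dark dye loading · Measured by – kinetic Fluo-4 NW fluorescence of intracellular calcium · Read-out – B-scored fluorescence response ratio · Benchmarks – positive and negative control wells on each plate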
# RGS4 act: RGS4 potentiators or activators, primary screen, cell-based, HEK293 M3R inducible RGS4, calcium flux; carbachol calcium flux Fluo4; active compounds read low; B-score at 10 µM; hit rate 0.92% among 310,000;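 active = B-score of the integrated calcium signal more than 4 SD below the library mean, with starting fluorescence not abnormally high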;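 also: negative B-score means reduced calcium response which marks RGS4 activation or potentiation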
#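 test system = HEK293 cells with stable M3R and inducible RGS4 | schedule = recording 10 s baseline at 1 Hz, 100 s post-agonist | technique = Fluo4-AM (2 µM) calcium-flux fluorescence, kinetic read | measure = Agonist-evoked peak-minus-minimum fluorescence over baseline, integrated ratio, B score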
# MrgX1 PAM: positive allosteric modulators of MrgX1, primary screen, HEK293 cells, Fluo-4 calcium flux; B-score at 10 µM; AID 588675, 2011; Mas-related G-protein coupled receptor member X1 (Homo sapiens), Q96LB2; FDSS; active compounds read high; hit rate 0.63% among 310,000;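 active = plate-corrected calcium response at least 3 library SD above typical, normal starting fluorescence, not activating the receptor alone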;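 also: compound read alongside a low EC10 to EC30 dose of BAM8-22 agonist; peak minus trough fluorescence over baseline measured at the second addition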
# RGS4 act valid: reduced carbachol calcium response, RGS4-induced M3R cells, confirmation, RGS4 activator project, cell-based, HEK293 M3R/RGS4 inducible, calcium flux, duplicate | shares compounds with RGS4 act | carbachol calcium flux Fluo4 | inhibition, % at 10 µM | hit rate 89% among 1,100 | AID 602282, 2012;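 active = inhibition above 3 SD of the buffer control wells, cut at about 41% in these data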;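 also: signal is the integrated peak-minus-minimum Fluo4 fluorescence over baseline ratio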
# M3R Ca counter: RGS4 activator counter-screen hit in non-induced cells; HEK293 M3R non-induced RGS4, Fluo4 calcium flux; after carbachol challenge at its EC90; hit rate 82% among 1,100; shares compounds with RGS4 act; inhibition, % at 10 µM; AID 602283;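 active = inhibition exceeding 3 SD of buffer-only control wells, cut at about 26% in these data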;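 also: percent drop in integrated peak-minus-baseline over baseline Fluo4 ratio after carbachol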
# A number is an active result; i = inactive; nt = no result given. A selection: hits, their analogues and other compounds. The true share with any hit is near 3.5%.
SMILES,RGS4 inh,MrgX1 antag,MrgX1 ag,RGS4 act,MrgX1 PAM,RGS4 act valid,M3R Ca counter
Cc1ccc(CNC(=O)c2ccc(CNS(=O)(=O)c3ccc4c(c3)C(C)(C)C(=O)N4C)cc2)o1,i,i,i,i,i,nt,nt
COC(=O)c1ccc(OC)c(CSc2nnc(-c3ccc(C(C)(C)C)cc3)o2)c1,i,i,i,-7.9,i,58,84
Cc1nnc(SCC(=O)Nc2cc(S(C)(=O)=O)ccc2Cl)n1Cc1ccccc1,i,i,i,i,i,nt,nt
CCn1c2ccccc2c2cc(/C=N/n3c(-c4cc(C)[nH]n4)n[nH]c3=S)ccc21,i,i,i,-7.8,i,70,42
Nc1nc(SCC(=O)Nc2ncc(C(F)(F)F)cc2Cl)n[nH]1,i,i,i,i,i,nt,nt
O=C(NCCc1ccccc1)C(=O)NCC1CCCN1S(=O)(=O)c1ccccc1 (centres undefined),i,i,i,-9.6,i,68,26
O=C(N/N=C/c1ccc(Br)cc1)c1ccccc1-n1cccc1,i,i,i,i,i,nt,nt
COc1ccc(S(=O)(=O)N2CCOCC2)cc1NC(=O)COc1cccnc1[N+](=O)[O-],i,i,i,i,i,nt,nt
CN1CCN(c2ncccc2S(=O)(=O)N2CCCCC2)CC1,i,i,i,-11.9,i,90.0,72.8
O=C(c1ccccc1)N1CCN(Cc2ccccc2)CC1,i,i,i,i,i,nt,nt
CCCCC(CC)C(=O)Oc1ccc(O)c(C(C)(C)C)c1 (centres undefined),i,i,i,-7.7,i,92,87
Cc1nc(C)c(C(=O)N/N=C/c2ccco2)s1,i,i,i,i,i,nt,nt
Cc1cc(C)c2nc3nc(C)c(C)cc3c(N)c2c1,i,nt,nt,-9.29,nt,90.5,64.8
CN(C)Cc1ccccc1CCc1ccccc1,i,i,i,-8.27,i,78.0,41.8
O=C(c1ccc2c(=O)n3c(nc2c1)CCCCC3)N1CCN(c2ccccc2)CC1,i,i,i,i,i,nt,nt
CC(C)CC1CCCCC1OC(=O)C[N+]1(C)CCCCC1 (centres undefined),i,i,i,-11,i,92,87
Cn1c(=O)c2c(ncn2CCOc2ccc(F)cc2)n(C)c1=O,i,i,i,-8.9,i,i,i
O=C(c1ccc(-c2nc3ccccc3s2)o1)N1CCN(c2ccccc2O)CC1,i,i,i,-8.29,i,86.0,52.8
COc1ccc2c(CC(=O)N[C@@H](Cc3ccccc3)C(=O)O)cc(=O)oc2c1,i,i,i,i,i,nt,nt
Cc1ccccc1OCC(=O)NC(=S)Nc1ccccc1N1CCN(S(C)(=O)=O)CC1,i,i,i,-9.1,i,62,i
COc1ccc(OC)c(S(=O)(=O)N2CCC(C(=O)NCc3ccncc3)CC2)c1,i,i,i,i,i,nt,nt
COc1ccc(-c2cc(C(=O)N3CCN(c4ccccc4F)CC3)c3ccccc3n2)c(OC)c1,i,i,i,-8.4,i,56,i
Cc1ccccc1Cc1c(C)nc2nc(SCC(=O)NCCCN3CCCC3)nn2c1C,i,i,i,-8.7,i,72,37
Cc1cccc(OCC(=O)Nc2ccc(C(=O)c3ccc(C(=O)O)cc3)cc2)c1,i,i,i,i,i,nt,nt
Cc1[nH]nc2c1C(c1ccc(F)cc1)C1=C(CC(C)(C)CC1=O)N2 (centres undefined),i,i,i,-9.7,i,i,i
SMILES,RGS4 inh,MrgX1 antag,MrgX1 ag,RGS4 act,MrgX1 PAM,RGS4 act valid,M3R Ca counter
Cc1ccc(S(=O)(=O)N2CCOCC2)cc1C(=O)N1CC(C)OC(C)C1 (centres undefined),i,i,i,i,i,nt,nt
CC1CCC(C(C)C)C(OC(=O)C[n+]2cc(-c3ccc(Cl)cc3)n3c2CCCCC3)C1 (centres undefined),i,i,i,-11,i,94,94
Cc1ccc(S(=O)(=O)Nc2ccccc2F)cc1C(=O)NCCCN1CCCC1=O,i,i,i,i,i,nt,nt
Nc1ccc(C23CC4CC(CC(CO)(C4)C2)C3)cc1,i,i,i,i,i,nt,nt
COc1ccc(N2CCN(c3ncnc4scc(-c5ccccc5)c34)CC2)cc1,i,i,i,-7.88,i,54.0,i
Cc1cccc(OCC(=O)N2CCN(c3nnc(-c4ccccc4)c4ccccc34)CC2)c1,i,i,i,-8,i,78,30
CC(C)(C)C1CCc2onc(C(=O)Nc3ccc4c(c3)OCO4)c2C1 (centres undefined),i,i,i,i,i,nt,nt
O=C(c1ccc2c(=O)n3c(nc2c1)CCCCC3)N1CCN(C(c2ccccc2)c2ccccc2)CC1,i,i,i,-7.7,i,93,92
CN(CC(=O)Nc1ccc(C#N)cc1)Cc1ccc(Cl)c(Cl)c1,i,i,i,-8.7,i,92,95
COC(C(=O)N/N=C/c1ccc(OCC(=O)N2CCOCC2)cc1)c1ccccc1 (centres undefined),i,i,i,i,i,nt,nt
CCN(CC)CCNC(C(=O)Nc1cccc(C(C)=O)c1)c1ccccc1 (centres undefined),i,-5,i,-13,i,90,45
Cc1ccc(Nc2ncccc2C(=O)NCc2cccs2)c(C)c1,i,i,i,i,i,nt,nt
COc1ccc(-c2csc3ncnc(N4CCN(S(=O)(=O)c5cccs5)CC4)c23)cc1,i,i,i,-8.18,i,42.5,83.8
COc1ccc(-n2c(CCC(=O)O)ccc2-c2ccc(F)cc2)c(OC)c1,i,i,i,i,i,nt,nt
COc1cc2c(cc1OC)C1(CCCC1)CNC2c1cccc([N+](=O)[O-])c1 (centres undefined),i,i,i,i,i,nt,nt
CCn1c(=O)n(CC)c2cc(S(=O)(=O)Nc3c(C)cccc3C)ccc21,i,i,i,i,i,nt,nt
COc1ccc(NC(=O)c2ccc(S(=O)(=O)N(C)c3ccccc3)cc2)cn1,i,i,i,i,i,nt,nt
COc1ccc(/C=C/c2cccc[n+]2C)c(O)c1,i,i,i,i,i,nt,nt
c1ccc(Cn2c(-c3ccccc3)c[n+]3c2SCCC3)cc1,i,i,i,-11,i,92,89
O=S(=O)(Nc1ccc(N2CCCCC2)cc1)c1cccs1,i,i,i,i,i,nt,nt
COc1ccc(C(=O)NCCCOC(C)C)cc1OC1CCN(C(C)=O)CC1,i,i,i,i,i,nt,nt
CC1CCN(CC(=O)Nc2ccccc2-c2ccccc2)CC1,i,i,i,-9.14,i,91.5,61.3
COc1ccc(NC(=O)n2ncc3cc(Cl)ccc32)cc1OC,i,i,i,i,i,nt,nt
